We go through 14 compounds from PubChem BioAssay.

The structures appear in SMILES notation. Active and inactive are the calls of the source. Rule as the data show it, unless noted: active = inhibition above about 30%; inactive = the rest.

Test [1] is described as follows: Her2 expression decrease, cell viability multiplex – SKBR3 breast tumor cells, AlphaScreen, ATP viability, primary screen (AID 461;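 active = Her2 level under about 52% in both replicate screens, with viability over 70% of control, limit read from the data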;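 as to Her2 level: lower value means less Her2 protein in the cells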;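 as to viability: percent of carrier control wells set as 100% viability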). The conditions noted are these: SKBR3 Her2 protein level, 18-24 h, measured here: SKBR3 viability, ATP luminescence, at 10 µM. A general note: Bead proximity is the source of the signal in Alpha formats.
Test [2] concerns the target Receptor tyrosine-protein kinase erbB-2 (Homo sapiens) (UniProt P04626). Described as above. The settings on record: 18-24 h, at 10 µM, stronger effect = lower value.
The nature of test [3]: reduced viability of SK-BR-3 breast cancer cells – cell-based, 24 h, human, pilot screen (AID 572;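 active = viability at or below 10% of carrier control in both of two separate runs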;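 also: compound exposure lasted between 18 and 24 h rather than exactly 24 h; 100% = carrier-treated control wells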). The settings on record: SK-BR-3 viability, CellTiter-Glo luminescence, at 10 µM, stronger effect = lower value.
Test [4] is described as follows: HUVEC growth inhibition – cell-based, human, primary screen (AID 575;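 active = viability at or below 30% in both replicate assays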;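 also: 100% = median of untreated cell wells with 0.1% DMSO on each plate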). The conditions noted are these: HUVEC proliferation, CellTiter-Glo luminescence, 72 h; at 10 µM; stronger effect = lower value. The method in brief: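 System – primary HUVEC, no more than 12 passages · Medium – Low-serum (2% FBS) EBM, supplemented · Times – 72 h exposure, 37 °C, 5% CO2, 30 min RT equilibration · Measured by – luminescent ATP assay · Read-out – % viability relative to median vehicle-well signal on each plate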

Test [5] in a line: H69AR cell proliferation blockers – human, duplicate replicates, primary screen (AID 580;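 active = viability at or under a set limit in both replicates, limit being median viability minus 3 SD, cut at about 48% in these data, passing the limit was not always enough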;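 also: 100% = mean luminescence of untreated wells and 0% = no signal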). The settings on record: H69AR lung tumor cells viability, ATP luminescence, 72 h; at 10 µM; stronger effect = lower value.
Test [6] is described as follows: MRP1 drug-resistance reversers in H69AR cells – cell-based, doxorubicin co-treatment, pilot screen (AID 601;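 active = viability loss from added drug above about 55%, and viability with drug at most 40%, in both replicates, limit read from the data, passing the limit was not always enough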). The conditions noted are these: CellTiter-Glo, 72 h, at 10 µM; for differential viability (reversal): stronger effect = higher value. (In general: Cellular ATP, detected with luciferase, serves as a proxy for viable cell number.)
Test [7] in a line: yeast transport mutant growth inhibition pilot in 384-well plates, post-Golgi transport modulator project (AID 636; in the data active = inhibition above about 31%). The conditions noted are these: absorbance 615 nm, about 18 h, stronger effect = higher value.
A short description of test [8]: growth suppression of yeast trafficking mutant, preliminary HTS, modulators of trafficking downstream of Golgi apparatus project, 1536-format plate, OD 615 nm (AID 637). The conditions noted are these: yeast transport mutant growth, absorbance 615 nm, 18 h; stronger effect = higher value.
The mark [9] stands for this setting: H69AR cells + 2 uM doxorubicin, measured here: viability with 2 uM doxorubicin, stronger effect = lower value.
The mark [10] stands for this setting: H69AR cells, compound alone cytotoxicity.

Receptor tyrosine-protein kinase erbB-2 (Homo sapiens), sequence (P04626 whole entry, looked up): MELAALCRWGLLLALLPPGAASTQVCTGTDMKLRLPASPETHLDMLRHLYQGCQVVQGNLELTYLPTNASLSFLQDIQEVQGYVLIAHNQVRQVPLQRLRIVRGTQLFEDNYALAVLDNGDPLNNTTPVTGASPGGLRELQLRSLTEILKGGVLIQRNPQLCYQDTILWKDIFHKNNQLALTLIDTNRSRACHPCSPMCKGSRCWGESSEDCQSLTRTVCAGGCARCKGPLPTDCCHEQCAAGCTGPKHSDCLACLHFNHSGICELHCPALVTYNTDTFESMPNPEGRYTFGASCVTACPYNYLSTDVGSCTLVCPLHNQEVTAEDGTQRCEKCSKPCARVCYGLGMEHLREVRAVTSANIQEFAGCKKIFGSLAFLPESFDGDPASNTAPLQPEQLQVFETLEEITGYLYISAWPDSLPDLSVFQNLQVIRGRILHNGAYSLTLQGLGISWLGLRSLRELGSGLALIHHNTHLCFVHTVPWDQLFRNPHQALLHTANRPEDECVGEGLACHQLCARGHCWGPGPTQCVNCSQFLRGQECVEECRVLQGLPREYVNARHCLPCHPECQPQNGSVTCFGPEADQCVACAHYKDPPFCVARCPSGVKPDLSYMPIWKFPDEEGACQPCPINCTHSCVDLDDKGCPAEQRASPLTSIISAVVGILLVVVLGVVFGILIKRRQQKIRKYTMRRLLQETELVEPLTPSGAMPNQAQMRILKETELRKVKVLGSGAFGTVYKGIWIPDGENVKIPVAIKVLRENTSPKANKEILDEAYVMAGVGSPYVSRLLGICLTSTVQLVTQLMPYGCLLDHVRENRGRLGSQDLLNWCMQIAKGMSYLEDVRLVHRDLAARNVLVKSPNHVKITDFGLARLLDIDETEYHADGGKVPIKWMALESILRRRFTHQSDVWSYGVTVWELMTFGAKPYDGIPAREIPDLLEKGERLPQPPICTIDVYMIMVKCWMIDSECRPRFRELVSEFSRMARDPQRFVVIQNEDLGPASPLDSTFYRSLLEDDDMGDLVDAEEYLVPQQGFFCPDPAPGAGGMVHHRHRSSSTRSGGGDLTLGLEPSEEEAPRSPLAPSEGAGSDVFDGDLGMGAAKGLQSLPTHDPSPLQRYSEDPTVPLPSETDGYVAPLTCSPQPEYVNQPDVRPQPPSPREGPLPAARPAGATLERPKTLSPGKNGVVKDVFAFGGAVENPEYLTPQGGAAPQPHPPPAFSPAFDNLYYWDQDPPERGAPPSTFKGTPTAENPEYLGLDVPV

Turning to `COc1cccc(-c2cc(C(F)(F)F)n3ncc(C(=O)O)c3n2)c1`, the viability – broadly, a read-out of living cells in per cent, often relative to untreated cells – in test [1] was 93%; in test [3], 93% (inactive); in test [4], 117% (inactive); in test [5], 108% (inactive); in test [6] (setting [9]), 98.8%; in test [6] (setting [10]) it was 108%. Further, in test [2], the Her2 level is 87.5% (inactive). In addition, in test [6] (H69AR cells + 2 uM doxorubicin), the differential viability (reversal) was 9.06% (inactive). The inhibition (commonly the change of the read-out against control, counted positive when it falls) in test [7] was -3.2% (inactive); in test [8], -2.95% (inactive).

As for `Cc1sc2ncnc(OCC(=O)N3CCN(S(=O)(=O)c4ccccc4)CC3)c2c1C`, the viability in test [1] was 69.5%; in test [3] it was 69.5% (inactive); in test [4], 100% (inactive); in test [5], 92.7% (inactive); in test [6] (setting [9]), 80.7%; in test [6] (setting [10]), 92.7%. The Her2 level in test [2] was 84.5% (inactive). For the same compound, the differential viability (reversal) in test [6] (H69AR cells + 2 uM doxorubicin) was 12% (inactive). Further, the inhibition in test [7] is -1.32% (inactive); in test [8] it was 0.95% (inactive).

With `CCOc1ccc(N2C(N)=NC(N)=NC2(C)C)cc1`, the viability was 92.5% in test [1]; 92.5% (inactive) in test [3]; 101% (inactive) in test [4]; 75.4% (inactive) in test [5]; 102% in test [6] (setting [9]); 75.4% in test [6] (setting [10]). In addition, the Her2 level in test [2] was 85% (inactive). Besides, in test [6] (H69AR cells + 2 uM doxorubicin), the differential viability (reversal) is -26.6% (inactive). For the same compound, the inhibition in test [7] is -0.26% (inactive); in test [8], 12.1% (inactive).

On to `O=C(CSc1ncnc2c1oc1ccccc12)Nc1ccccc1C(F)(F)F`, for which the viability in test [1] is 118%; in test [3], 118% (inactive); in test [4], 86.8% (inactive); in test [5], 95.8% (inactive); in test [6] (setting [9]), 87.6%; in test [6] (setting [10]) it was 95.8%. Besides, the Her2 level in test [2] was 126% (inactive). Moreover, in test [6] (H69AR cells + 2 uM doxorubicin), the differential viability (reversal) is 8.15% (inactive). Further, the inhibition in test [7] was -5.6% (inactive); in test [8], -2% (inactive).

On to `CCN(CC)CCn1c2ccccc2c2nc(C)sc21`, for which the viability is 113% in test [1]; 113% (inactive) in test [3]; 104% (inactive) in test [4]; 92.6% (inactive) in test [5]; 100% in test [6] (setting [9]); 92.6% in test [6] (setting [10]). For the same compound, in test [2], the Her2 level is 96.5% (inactive). Further, the differential viability (reversal) in test [6] (H69AR cells + 2 uM doxorubicin) was -7.46% (inactive). The inhibition in test [7] is -5.32% (inactive); in test [8], -2.54% (inactive).

As to `COC(=O)c1sc(S(=O)(=O)NCc2cccs2)c(C(=O)OC)c1C`, the viability in test [1] is 84%; in test [3], 84% (inactive); in test [4] it was 85.8% (inactive); in test [5], 92.3% (inactive); in test [6] (setting [9]), 84.9%; in test [6] (setting [10]) it was 92.3%. For the same compound, the Her2 level in test [2] is 93% (inactive). Besides, the differential viability (reversal) in test [6] (H69AR cells + 2 uM doxorubicin) is 7.38% (inactive). The figures for the inhibition in test [7] and in test [8] were -8.24% (inactive) and 4.26% (inactive), respectively.

Take `COc1cc(OC)c(C2N(C)c3ccccc3N2C)cc1OC`: the viability in test [1] was 91.5%; in test [3], 91.5% (inactive); in test [4] it was 86.7% (inactive); in test [5] it was 107% (inactive); in test [6] (setting [9]) it was 98.4%; in test [6] (setting [10]) it was 107%. The Her2 level in test [2] is 112% (inactive). The differential viability (reversal) in test [6] (H69AR cells + 2 uM doxorubicin) was 8.16% (inactive). The inhibition was -5.68% (inactive) in test [7] and 4.26% (inactive) in test [8].

For `COc1ccc(C)cc1-n1nnnc1SCC(=O)Nc1cc(C)on1`, the viability in test [1] is 95%; in test [3], 95% (inactive); in test [4], 78.6% (inactive); in test [5], 90.6% (inactive); in test [6] (setting [9]) it was 85.9%; in test [6] (setting [10]) it was 90.6%. Besides, the Her2 level in test [2] is 85% (inactive). Moreover, the differential viability (reversal) in test [6] (H69AR cells + 2 uM doxorubicin) was 4.68% (inactive). Further, the inhibition is -2.6% (inactive) in test [7] and -0.63% (inactive) in test [8].

`O=C(Nc1ccc(N2CCN(Cc3ccccc3Cl)CC2)cc1)c1cccnc1`: the viability in test [1] is 91%; in test [3], 91% (inactive); in test [4] it was 117% (inactive); in test [5], 103% (inactive); in test [6] (setting [9]) it was 98%; in test [6] (setting [10]) it was 103%. Further, the Her2 level in test [2] was 108% (inactive). In test [6] (H69AR cells + 2 uM doxorubicin), the differential viability (reversal) was 5.44% (inactive). Besides, the results for the inhibition in test [7] and in test [8] were 2.16% (inactive) and 0.82% (inactive), respectively.

As for `O=C(CS(=O)(=O)Cc1ccccc1)N1CCc2ccccc2C1`, the viability in test [1] is 94.5%; in test [3], 94.5% (inactive); in test [4], 86.4% (inactive); in test [5] it was 101% (inactive); in test [6] (setting [9]) it was 89.4%; in test [6] (setting [10]), 101%. The Her2 level in test [2] is 94.5% (inactive). Moreover, the differential viability (reversal) in test [6] (H69AR cells + 2 uM doxorubicin) was 11.5% (inactive). Besides, the inhibition is -5.6% (inactive) in test [7] and -1.61% (inactive) in test [8].

Take `O=C1CC(N2CCOCC2)C(=O)N1c1ccc2c(c1)OCO2` (stereo not given): the viability in test [1] was 102%; in test [3], 102% (inactive); in test [4], 92% (inactive); in test [5] it was 104% (inactive); in test [6] (setting [9]) it was 108%; in test [6] (setting [10]) it was 104%. In addition, in test [2], the Her2 level was 92.5% (inactive). In test [6] (H69AR cells + 2 uM doxorubicin), the differential viability (reversal) was -4.17% (inactive). In addition, the inhibition in test [7] was -2.11% (inactive); in test [8] it was 0.32% (inactive).

Turning to `CC(C)=CC(=O)N1CCCc2ccccc21`, the viability in test [1] was 112%; in test [3], 112% (inactive); in test [4], 105% (inactive); in test [5], 98.4% (inactive); in test [6] (setting [9]) it was 93.2%; in test [6] (setting [10]) it was 98.4%. Further, the Her2 level in test [2] was 90% (inactive). In test [6] (H69AR cells + 2 uM doxorubicin), the differential viability (reversal) was 5.13% (inactive). The inhibition in test [7] was -4.53% (inactive); in test [8], -7.21% (inactive).

`C=Cn1nc(C)c2ccccc2c1=O`: the viability is 112% in test [1]; 112% (inactive) in test [3]; 105% (inactive) in test [4]; 90.1% (inactive) in test [5]; 85.2% in test [6] (setting [9]); 90.1% in test [6] (setting [10]). Further, the Her2 level in test [2] was 117% (inactive). Besides, in test [6] (H69AR cells + 2 uM doxorubicin), the differential viability (reversal) was 4.88% (inactive). The values for the inhibition in test [7] and in test [8] were -3.33% (inactive) and -7.83% (inactive), respectively.

With `O=C(NCCC1=CCCCC1)C1CC(=O)N(C2CCCCCC2)C1` (stereo not given), the viability in test [1] is 98%; in test [3], 98% (inactive); in test [4], 104% (inactive); in test [5], 99.5% (inactive); in test [6] (setting [9]), 88.5%; in test [6] (setting [10]) it was 99.5%. The Her2 level in test [2] is 110% (inactive). Moreover, the differential viability (reversal) in test [6] (H69AR cells + 2 uM doxorubicin) is 11% (inactive). The inhibition in test [7] is -1.15% (inactive); in test [8], -0.67% (inactive).
